# Results from ChEMBL document CHEMBL2203171, “The use of small molecule probes to study spatially separated stimulus-induced signaling pathways” (Bioorg Med Chem Lett, 2012).
# Calls of active or inactive are those of the source. No cut-off for these calls is given here.
# Tests used:
# Assay type in all cases: cell-based
# [1] = target: T1, Toll-like receptor 9 (Mus musculus) (UniProt Q9EQU3); experiment: Inhibition of MyD88 recruitment to TLR9 in C57BL/6 mouse BMDM cells assessed as inhibition of CpG-induced p38 MAPK activity up to 90 mins
# T1 sequence (whole entry): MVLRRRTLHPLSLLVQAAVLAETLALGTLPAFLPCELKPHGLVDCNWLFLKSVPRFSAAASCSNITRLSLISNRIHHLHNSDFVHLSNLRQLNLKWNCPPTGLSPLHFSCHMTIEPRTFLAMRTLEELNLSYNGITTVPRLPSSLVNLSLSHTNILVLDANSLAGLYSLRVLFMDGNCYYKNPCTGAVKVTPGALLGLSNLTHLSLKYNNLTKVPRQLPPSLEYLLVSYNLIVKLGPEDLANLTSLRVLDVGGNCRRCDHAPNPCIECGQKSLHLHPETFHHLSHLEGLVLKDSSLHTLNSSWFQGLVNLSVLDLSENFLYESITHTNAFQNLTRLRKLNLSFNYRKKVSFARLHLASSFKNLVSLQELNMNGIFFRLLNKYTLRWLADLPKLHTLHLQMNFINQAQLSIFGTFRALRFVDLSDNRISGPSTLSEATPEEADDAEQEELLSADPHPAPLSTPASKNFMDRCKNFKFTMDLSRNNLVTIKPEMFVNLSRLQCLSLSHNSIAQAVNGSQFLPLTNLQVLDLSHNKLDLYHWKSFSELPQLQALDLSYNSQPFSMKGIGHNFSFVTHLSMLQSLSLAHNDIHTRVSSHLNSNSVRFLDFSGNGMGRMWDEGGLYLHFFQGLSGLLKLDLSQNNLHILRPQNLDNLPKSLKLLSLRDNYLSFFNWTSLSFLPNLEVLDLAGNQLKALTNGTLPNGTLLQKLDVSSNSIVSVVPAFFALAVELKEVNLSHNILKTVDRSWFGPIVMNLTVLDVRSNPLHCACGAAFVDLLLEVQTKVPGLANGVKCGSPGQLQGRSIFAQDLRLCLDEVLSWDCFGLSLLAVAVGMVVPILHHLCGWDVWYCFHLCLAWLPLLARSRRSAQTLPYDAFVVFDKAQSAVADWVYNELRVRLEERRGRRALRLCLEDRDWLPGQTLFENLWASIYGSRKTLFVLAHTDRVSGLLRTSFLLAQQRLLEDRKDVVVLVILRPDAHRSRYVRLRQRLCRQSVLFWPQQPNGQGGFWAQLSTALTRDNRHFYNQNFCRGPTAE
# Procedure, shortened: (§1)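 Bone marrow macrophages from C57BL/6 mice, grown in 70% growth medium (DMEM, 10% FBS) plus 30% L929-conditioned medium and given fresh medium 12-14 h before stimulation. Stimuli: IL-1 40 ng/ml, HKSA ~10^8 cfu/ml, pI:pC 50 μg/ml or CpG 10 μg/ml, ± compound at 10 μM (final) added from a 200x DMSO stock. IκBα and p38 profiled by immunoblot. Three independent experiments, quantitated and normalized.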
# [2] = target: T2, Inhibitor of nuclear factor kappa-B kinase subunit beta (Mus musculus) (UniProt O88351); experiment: Inhibition of IKKbeta in C57BL/6 mouse BMDM cells assessed as inhibition of LPS-induced phosphorylation at 25 uM after 5 mins by Western blot analysis
# T2 sequence (whole entry): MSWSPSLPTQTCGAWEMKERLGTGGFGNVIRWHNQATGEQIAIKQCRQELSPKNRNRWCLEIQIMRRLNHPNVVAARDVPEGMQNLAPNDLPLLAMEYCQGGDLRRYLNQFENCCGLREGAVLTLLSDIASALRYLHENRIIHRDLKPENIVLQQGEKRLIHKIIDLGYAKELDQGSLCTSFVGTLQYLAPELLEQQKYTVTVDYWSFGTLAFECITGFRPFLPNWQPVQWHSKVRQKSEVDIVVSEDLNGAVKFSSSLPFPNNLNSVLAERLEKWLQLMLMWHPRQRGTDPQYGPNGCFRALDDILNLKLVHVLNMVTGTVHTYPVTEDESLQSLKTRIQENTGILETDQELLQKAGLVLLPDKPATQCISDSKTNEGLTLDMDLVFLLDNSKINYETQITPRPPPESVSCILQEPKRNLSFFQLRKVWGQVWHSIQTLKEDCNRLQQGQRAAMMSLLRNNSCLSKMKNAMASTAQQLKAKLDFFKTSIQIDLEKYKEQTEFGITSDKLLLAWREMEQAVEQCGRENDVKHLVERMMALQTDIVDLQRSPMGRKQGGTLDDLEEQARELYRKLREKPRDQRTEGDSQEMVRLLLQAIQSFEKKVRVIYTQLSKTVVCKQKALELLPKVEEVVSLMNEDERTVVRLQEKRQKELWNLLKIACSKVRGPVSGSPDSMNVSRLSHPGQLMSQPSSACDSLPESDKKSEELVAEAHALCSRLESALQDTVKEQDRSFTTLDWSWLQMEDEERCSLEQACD
# Procedure, shortened: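 C57BL/6 marrow-derived macrophages were cultured in 70% growth medium/30% L929-conditioned medium and refreshed 12-14 h before stimulation. Stimuli were TNF 40 ng/ml or LPS 100 ng/ml, ± compound at 25 μM from a 200x DMSO stock. Western blots tracked IKK, p38, IκBα and phospho-RelA. Results from three independent experiments were quantitated and normalized.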
# [3] = target: T2, Inhibitor of nuclear factor kappa-B kinase subunit beta (Mus musculus); experiment: Inhibition of IKKbeta in C57BL/6 mouse BMDM cells assessed as inhibition of LPS-induced MCP1 […] at 25 uM by Northern blot analysis
# [4] = target: T3, Interleukin-1 receptor type 1 (Mus musculus) (UniProt P13504); experiment: Inhibition of MyD88 recruitment to IL-1R in C57BL/6 mouse BMDM cells assessed as inhibition of IL1-induced p38 MAPK activity up to 90 mins; procedure, shortened: as §1
# T3 sequence (whole entry): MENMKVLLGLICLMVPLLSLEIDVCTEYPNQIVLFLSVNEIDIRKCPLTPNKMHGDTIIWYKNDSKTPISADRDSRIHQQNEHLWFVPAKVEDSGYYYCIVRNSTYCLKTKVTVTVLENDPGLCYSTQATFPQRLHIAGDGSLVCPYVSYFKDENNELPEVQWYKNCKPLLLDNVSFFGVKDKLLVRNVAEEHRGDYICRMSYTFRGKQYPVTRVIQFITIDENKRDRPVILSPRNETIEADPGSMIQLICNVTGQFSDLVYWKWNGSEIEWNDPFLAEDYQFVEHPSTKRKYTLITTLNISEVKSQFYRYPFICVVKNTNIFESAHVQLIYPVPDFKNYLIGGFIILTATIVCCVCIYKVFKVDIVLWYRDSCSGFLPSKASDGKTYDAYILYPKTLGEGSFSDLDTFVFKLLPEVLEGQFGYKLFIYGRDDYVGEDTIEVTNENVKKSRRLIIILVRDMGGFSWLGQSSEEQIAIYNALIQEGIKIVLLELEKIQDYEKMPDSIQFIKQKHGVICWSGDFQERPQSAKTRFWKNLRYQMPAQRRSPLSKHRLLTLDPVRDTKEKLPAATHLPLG
# [5] = target: T2, Inhibitor of nuclear factor kappa-B kinase subunit beta (Mus musculus); experiment: Inhibition of IKKbeta in C57BL/6 mouse BMDM cells assessed as inhibition of TNFalpha-induced MCP1 […] at 25 uM by Northern blot analysis
smiles,measurement,setting,value
O=C(CCCCCN1C(=O)C=CC1=O)Oc1ccc2cc(C(C(=O)NCc3ccccc3)N(C(=O)Cc3ccc4c(c3)OCO4)C3CC3)ccc2c1 (stereo not given),inhibition,[1],inactive
same,inhibition,[2],Active
same,inhibition,[3],Active
same,inhibition,[4],inactive
same,inhibition,[5],inactive
